We go through 4 compounds from ChEMBL document CHEMBL4257519, “Generation of a long-acting fusion inhibitor against HIV-1” (Medchemcomm, 2018).

Data set [1] concerns Human immunodeficiency virus 1. Briefly: Antiviral activity against HIV1 subtype B' CNE6 pseudovirus assessed as inhibition of viral infection in Ghost (3)X4/R5 cells after 48 hrs by Bright-Glo luciferase reporter gene assay. It counts as functional, organism-based. The following applies: Human immunodeficiency virus 1, subtype B' CNE6, 48 h. A digest of the protocol: (§1)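 Single-round env-pseudotyped luciferase reporter viruses were made in HEK293T cells with the pNL4-3.Luc.R-E backbone. Ghost(3)X4/R5 target cells (CD4, CXCR4, CCR5) were grown in DMEM with 10% heat-inactivated FBS at 37 °C, 5% CO2. Peptides in 3-fold dilutions were preincubated with 100 TCID50 of virus for 1 h at room temperature. The mixture was added at 10^4 cells/well for 48 h at 37 °C. IC50 came from a variable-slope dose-response fit of luciferase reduction versus controls.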

For data set [2], the system named is Human immunodeficiency virus 1. In words: Antiviral activity against HIV1 subtype B' CNE11 pseudovirus assessed as inhibition of viral infection in Ghost (3)X4/R5 cells after 48 hrs by Bright-Glo luciferase reporter gene assay. It is filed as functional, organism-based. Particulars: Human immunodeficiency virus 1, subtype B' CNE11, 48 h. Put shortly:
as §1
On the technique in general: In a reporter assay the amount or activity of a reporter protein is the signal.

Data set [3] relates to Human immunodeficiency virus 1. In words: Antiviral activity against HIV1 subtype BC CNE15 pseudovirus assessed as inhibition of viral infection in Ghost (3)X4/R5 cells after 48 hrs by Bright-Glo luciferase reporter gene assay. It counts as functional, organism-based. The following applies: Human immunodeficiency virus 1, subtype BC CNE15, 48 h. A digest of the protocol:
as §1

Data set [4] deals with Human immunodeficiency virus 1. Briefly: Antiviral activity against HIV1 subtype BC CNE30 pseudovirus assessed as inhibition of viral infection in Ghost (3)X4/R5 cells after 48 hrs by Bright-Glo luciferase reporter gene assay. Particulars: Human immunodeficiency virus 1, subtype BC CNE30, 48 h. It counts as functional, organism-based. A digest of the protocol: as §1
Data set [5] deals with Human immunodeficiency virus 1. In words: Antiviral activity against HIV1 subtype CRF01_AE CNE5 pseudovirus assessed as inhibition of viral infection in Ghost (3)X4/R5 cells after 48 hrs by Bright-Glo luciferase reporter gene assay. It is filed as functional, organism-based, HIV-1 CRF01_AE. Particulars: Human immunodeficiency virus 1, CNE5, 48 h. Put shortly:
as §1

The test system of data set [6] is Human immunodeficiency virus 1. Briefly: Antiviral activity against HIV1 subtype CRF01_AE CNE55 pseudovirus assessed as inhibition of viral infection in Ghost (3)X4/R5 cells after 48 hrs by Bright-Glo luciferase reporter gene assay. It counts as functional, organism-based, HIV-1 CRF01_AE. The following applies: Human immunodeficiency virus 1, CNE55, 48 h. Put shortly: as §1

Data set [7] deals with Human immunodeficiency virus 1. In words: Antiviral activity against HIV-1 subtype B SF162 pseudovirus assessed as inhibition of viral infection in Ghost (3)X4/R5 cells after 48 hrs by Bright-Glo luciferase reporter gene assay. It counts as functional, organism-based. Particulars: Human immunodeficiency virus 1, SF162 ISOLATE. A digest of the protocol: as §1
For data set [8], the system named is Human immunodeficiency virus 1. In words: Antiviral activity against HIV-1 subtype B JRFL pseudovirus assessed as inhibition of viral infection in Ghost (3)X4/R5 cells after 48 hrs by Bright-Glo luciferase reporter gene assay. It is filed as functional, organism-based, HIV-1 group M. The following applies: Human immunodeficiency virus 1, JRFL. Put shortly:
as §1

The test system of data set [9] is Human immunodeficiency virus 1. In words: Antiviral activity against HIV-1 subtype B HXB2 pseudovirus assessed as inhibition of viral infection in Ghost (3)X4/R5 cells after 48 hrs by Bright-Glo luciferase reporter gene assay. The following applies: Human immunodeficiency virus 1, M:B_HXB2R. It is filed as functional, organism-based. Put shortly:
as §1

In data set [10] the test system is Human immunodeficiency virus 1. Briefly: Resistance index, ratio of IC50 for inhibition of gp41 D36G mutant-mediated T20-resistant HIV1 NL4-3 viral infection in Ghost (3)X4/R5 cells to IC50 for inhibition of gp41-mediated HIV1 NL4-3 infection in Ghost (3)X4/R5 cells. It counts as cell-based.
Data set [11] relates to Human immunodeficiency virus 1. Briefly: Resistance index, ratio of IC50 for inhibition of gp41 I37T mutant-mediated T20-resistant HIV1 NL4-3 viral infection in Ghost (3)X4/R5 cells to IC50 for inhibition of gp41-mediated HIV1 NL4-3 infection in Ghost (3)X4/R5 cells. It counts as cell-based.
Data set [12] concerns Human immunodeficiency virus 1. Briefly: Resistance index, ratio of IC50 for inhibition of gp41 V38M mutant-mediated T20-resistant HIV1 NL4-3 viral infection in Ghost (3)X4/R5 cells to IC50 for inhibition of gp41-mediated HIV1 NL4-3 infection in Ghost (3)X4/R5 cells. It is filed as cell-based.
The subject of data set [13] is Human immunodeficiency virus 1. Briefly: Resistance index, ratio of IC50 for inhibition of gp41 Q40H mutant-mediated T20-resistant HIV1 NL4-3 viral infection in Ghost (3)X4/R5 cells to IC50 for inhibition of gp41-mediated HIV1 NL4-3 infection in Ghost (3)X4/R5 cells. It is filed as cell-based.
Data set [14] relates to Human immunodeficiency virus 1. Briefly: Resistance index, ratio of IC50 for inhibition of gp41 N43K mutant-mediated T20-resistant HIV1 NL4-3 viral infection in Ghost (3)X4/R5 cells to IC50 for inhibition of gp41-mediated HIV1 NL4-3 infection in Ghost (3)X4/R5 cells. It is filed as cell-based.
Data set [15] deals with Human immunodeficiency virus 1. In words: Resistance index, ratio of IC50 for inhibition of gp41 I37T/N43K double mutant-mediated T20-resistant HIV1 NL4-3 viral infection in Ghost (3)X4/R5 cells to IC50 for inhibition of gp41-mediated HIV1 NL4-3 infection in Ghost (3)X4/R5 cells. It counts as cell-based.
Data set [16] has as its system Human immunodeficiency virus 1. In words: Resistance index, ratio of IC50 for inhibition of gp41 G36S/V38M double mutant-mediated T20-resistant HIV1 NL4-3 viral infection in Ghost (3)X4/R5 cells to IC50 for inhibition of gp41-mediated HIV1 NL4-3 infection in Ghost (3)X4/R5 cells. It is filed as cell-based.
In data set [17] the test system is Human immunodeficiency virus 1. Briefly: Resistance index, ratio of IC50 for inhibition of gp41 V38A/N42T double mutant-mediated T20-resistant HIV1 NL4-3 viral infection in Ghost (3)X4/R5 cells to IC50 for inhibition of gp41-mediated HIV1 NL4-3 infection in Ghost (3)X4/R5 cells. It is filed as cell-based.
A further data set concerns chymotrypsin. Briefly: Drug metabolism assessed as chymotrypsin (unknown origin)-mediated compound degradation by measuring compound half life at 25 uM by HPLC analysis. It counts as ADME, Homo sapiens. Put shortly: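 Peptide stock was 1 mM in DMSO, diluted into 50 mM PBS pH 7.4 containing chymotrypsin (0.5 ng/μL) and 50 mM CaCl2. Digestion ran at 30 °C. Remaining peptide was monitored by reversed-phase HPLC on a C4 column at 1.0 mL/min, acetonitrile/water with 0.1% TFA.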

In data set [18] the test system is Human immunodeficiency virus 1. In words: Resistance index, ratio of IC50 for inhibition of gp41 V38A mutant-mediated T20-resistant HIV1 NL4-3 viral infection in Ghost (3)X4/R5 cells to IC50 for inhibition of gp41-mediated HIV1 NL4-3 infection in Ghost (3)X4/R5 cells. It is filed as cell-based.

Where a SMILES comes first, the peptide text is derived from it. Bridges are numbered along the chain shown (N, C = ends). [ ]: non-standard residue; d: D form. S5 = C=CCCC[C@](C)(N)C(=O)O

A word on the IC50: it is the midpoint of a concentration-inhibition curve. One may read the half-life as the time needed for the level to fall by half in the phase considered. On to `CC[C@H](C)[C@H](NC(=O)[C@H](CC(C)C)NC(=O)[C@]1(C)CCC/C=C\CCC[C@](C)(NC(=O)[C@@H](NC(=O)[C@H](Cc2ccc(O)cc2)NC(=O)[C@]2(C)CCC/C=C\CCC[C@](C)(NC(=O)[C@H](CC(=O)O)NC(=O)[C@H](Cc3c[nH]c4ccccc34)NC(=O)[C@H](CCC(=O)O)NC(=O)[C@H](CCC(=O)O)NC(=O)[C@H](Cc3c[nH]c4ccccc34)NC(=O)[C@@H](NC(=O)[C@H](CCSC)NC(C)=O)[C@@H](C)O)C(=O)N[C@@H](CCCCN)C(=O)N[C@@H]([C@@H](C)CC)C(=O)N[C@@H](CCC(=O)O)C(=O)N2)[C@@H](C)O)C(=O)N[C@@H](CCCCN)C(=O)N[C@@H]([C@@H](C)CC)C(=O)N[C@@H](CCC(=O)O)C(=O)N1)C(=O)N[C@@H](CCCCN)C(=O)N[C@@H](CCCCN)C(=O)N[C@@H](CO)C(N)=O` (Ac-MTWEEWD[S5]KIE[S5]YT[S5]KIE[S5]LIKKS-NH2; staple (Z) 8-12, 15-19), for which the IC50 in [1] was 1.2 nM; in data set [2], 2.6 nM; in data set [3] it was 1.8 nM; in data set [4], 7.7 nM; in data set [5], 3.6 nM; in [6], 5.3 nM. Also, the IC50 in data set [7] worked out at 1 nM; in data set [8], 0.6 nM; in data set [9], 0.05 nM. For the same compound, the Ratio IC50 was 1.4 in [10]; 1.6 in data set [11]; 1 in [12]; 1.1 in [13]; 3.3 in data set [14]; 2.2 in data set [15]. The Ratio IC50 in data set [16] amounted to 2.1; in data set [17], 0.5; in data set [18], 0.8. Moreover, the half-life at 25 µM in the data set on chymotrypsin is 61.1 h.

Take `CC[C@H](C)[C@H](NC(=O)[C@H](CC(C)C)NC(=O)[C@H](CCC(=O)O)NC(=O)[C@H](CCC(=O)O)NC(=O)[C@@H](NC(=O)[C@H](CCCCN)NC(=O)[C@H](CCCCN)NC(=O)[C@@H](NC(=O)[C@H](Cc1ccc(O)cc1)NC(=O)[C@]1(C)CCC/C=C\CCC[C@](C)(NC(=O)[C@H](CC(=O)O)NC(=O)[C@H](Cc2c[nH]c3ccccc23)NC(=O)[C@H](CCC(=O)O)NC(=O)[C@H](CCC(=O)O)NC(=O)[C@H](Cc2c[nH]c3ccccc23)NC(=O)[C@@H](NC(=O)[C@H](CCSC)NC(C)=O)[C@@H](C)O)C(=O)N[C@@H](CCCCN)C(=O)N[C@@H]([C@@H](C)CC)C(=O)N[C@@H](CCC(=O)O)C(=O)N1)[C@@H](C)O)[C@@H](C)CC)C(=O)N[C@@H](CCCCN)C(=O)N[C@@H](CCCCN)C(=O)N[C@@H](CO)C(N)=O` (Ac-MTWEEWD[S5]KIE[S5]YTKKIEELIKKS-NH2; staple (Z) 8-12): the IC50 in data set [1] was 12.5 nM; in data set [2] it was 7.2 nM; in [3] it was 3.3 nM; in data set [4], 16.2 nM; in data set [5], 6.8 nM; in data set [6], 20.3 nM. Further, the IC50 in [7] worked out at 3.3 nM; in data set [8], 8.6 nM; in data set [9], 0.4 nM. In addition, in the data set with chymotrypsin, the half-life at 25 µM was found to be 11.8 h.

Regarding `CC[C@H](C)[C@H](NC(=O)[C@H](CCCCN)NC(=O)[C@H](CCCCN)NC(=O)[C@H](CC(=O)O)NC(=O)[C@H](Cc1c[nH]c2ccccc12)NC(=O)[C@H](CCC(=O)O)NC(=O)[C@H](CCC(=O)O)NC(=O)[C@H](Cc1c[nH]c2ccccc12)NC(=O)[C@@H](NC(=O)[C@H](CCSC)NC(C)=O)[C@@H](C)O)C(=O)N[C@@H](CCC(=O)O)C(=O)N[C@@H](CCC(=O)O)C(=O)N[C@@H](Cc1ccc(O)cc1)C(=O)N[C@H](C(=O)N[C@@]1(C)CCC/C=C\CCC[C@@](C)(C(=O)N[C@@H](CC(C)C)C(=O)N[C@H](C(=O)N[C@@H](CCCCN)C(=O)N[C@@H](CCCCN)C(=O)N[C@@H](CO)C(N)=O)[C@@H](C)CC)NC(=O)[C@H](CCC(=O)O)NC(=O)[C@H]([C@@H](C)CC)NC(=O)[C@H](CCCCN)NC1=O)[C@@H](C)O` (Ac-MTWEEWDKKIEEYT[S5]KIE[S5]LIKKS-NH2; staple (Z) 15-19), the IC50 in [1] is 10.4 nM; in [2] it was 8.8 nM; in data set [3], 14 nM; in data set [4], 71.7 nM; in [5], 27.7 nM; in [6] it was 82.3 nM. For the same compound, the half-maximal inhibitory concentration (IC50) in data set [7] came out at 14.4 nM; in data set [8] it was 8.7 nM; in data set [9] it was 0.5 nM. In addition, the half-life at 25 µM in the data set with chymotrypsin was 8.25 h.

In the case of Ac-MTWEEWDKKIEEYTKKIEELIKKS-NH2, the IC50 in [1] turned out to be 10.3 nM; in data set [2], 5.9 nM; in [3], 7.5 nM; in data set [4], 22.3 nM; in [5], 35 nM; in data set [6] it was 12.9 nM. Also, the half-maximal inhibitory concentration (IC50) in data set [7] worked out at 2.9 nM; in [8], 7.3 nM; in data set [9], 2.4 nM. The Ratio IC50 worked out at 2.3 in data set [10]; 2.6 in [11]; 2.3 in data set [12]; 1.1 in [13]; 19 in [14]; 13 in data set [15]. Also, the Ratio IC50 in data set [16] stood at 3.4; in data set [17], 1.2; in data set [18], 1.5. Moreover, the half-life at 25 µM with chymotrypsin was 2.08 h.
